Measurements as given in PMC4277207 (ChemMedChem, 2014).
Entries after “also recorded” stand apart in the source; their conditions may differ. Like-named read-outs stand apart in the source and are kept apart here.

Experiments:
[1] = system: D2-like receptor (D2, D3, and D4); assay: [3H]spiperone binding assay, rat striatal; details: ratio of Ki values, rat brain preparation
Outline: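 The D2-like assay used [3H]spiperone at 0.2 nM on caudate-putamen membranes at 1.5 mg o.w.w./mL, in agonist-optimised Tris-HCl/KCl/MgCl2/CaCl2 buffer at pH 7.4. Nonspecific binding was set with 1 μM (+)-butaclamol, and KD was 0.4 nM. For two-site curves, the high-affinity Ki is reported. […] Values are means of 3–6 determinations.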

[2] = system: D1-like receptor (D1 and D5); assay: [3H]SCH 23390 binding assay, rat striatal membranes; details: ratio of Ki values, rat brain preparation
[3] = biological target: human D3 receptor (Homo sapiens, UniProt P35462); format: cell-based; details: hD3-transfected CHOp cells, mitogenesis; for IC50: read-out: Agonist activity: IC50, mean ± SEM of 3–6 determinations
[4] = format: in vitro ADME

Sequence of human D3 receptor (P35462 whole entry): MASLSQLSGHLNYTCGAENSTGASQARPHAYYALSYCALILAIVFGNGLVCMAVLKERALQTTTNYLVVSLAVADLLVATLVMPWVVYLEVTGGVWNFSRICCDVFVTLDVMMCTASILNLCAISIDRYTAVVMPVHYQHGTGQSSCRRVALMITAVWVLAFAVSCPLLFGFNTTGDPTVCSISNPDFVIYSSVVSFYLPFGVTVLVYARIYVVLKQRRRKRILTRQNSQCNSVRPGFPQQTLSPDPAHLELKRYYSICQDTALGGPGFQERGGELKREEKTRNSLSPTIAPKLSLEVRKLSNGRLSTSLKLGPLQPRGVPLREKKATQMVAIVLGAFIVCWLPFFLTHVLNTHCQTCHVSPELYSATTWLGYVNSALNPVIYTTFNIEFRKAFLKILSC

Row | SMILES | Selectivity D2-like/D3 [1] | Selectivity D1-like/D3 [2] | % of Stimulation compared to Quinpirole as the standard agonist [3] [%] | functional activity at the human D3 receptor (agonist character) [3] | IC50 [3] [µM] | t1/2 in human liver microsomes [4] [h] | Percentage remaining of compounds in human liver microsomes ([4]; 0 h) [%] | Percentage remaining of compounds in human liver microsomes ([4]; 5 min) [%] | Percentage remaining of compounds in human liver microsomes ([4]; 10 min) [%] | Percentage remaining of compounds in human liver microsomes ([4]; 0.25 h) [%] | Percentage remaining of compounds in human liver microsomes ([4]; 0.5 h) [%] | Percentage remaining of compounds in human liver microsomes ([4]; 1 h) [%]
1 | CCCN(CC[C@]1(O)C[C@@H](NC(=O)c2cccc(-c3noc(C)n3)c2)C1)[C@H]1CCc2nc(N)sc2C1 (relative stereo) [Compound 23, N-(cis-3-(2-(((S)-2-amino-4,5,6,7-tetrahydrobenzo[d]thiazol-6-yl)(propyl)amino)-ethyl)-3-hydroxycyclobutyl)-3-(5-methyl-1,2,4-oxadiazol-3-yl)benzamide] | 29,800 | 28,300 | 100 | full D3 agonists; also recorded: full agonist | 0.019 ± 0.0015 | >1 | 100 | 96.6 | 99.2 | 99.0 | 90.0 | 65.5
2 | CCCN(CCC1(O)CC(NC(=O)c2ccccc2F)C1)[C@H]1CCc2nc(N)sc2C1 (stereo in doubt) [Compound 15, N-(cis-3-(2-(((S)-2-amino-4,5,6,7-tetrahydrobenzo[d]thiazol-6-yl)(propyl)amino)-ethyl)-3-hydroxycyclobutyl)-2-fluorobenzamide] | 36,956 | 116,521 | 100 | full D3 agonists | 0.002 ± 0.00049 |  |  |  |  |  |  | 
3 | CCCN(CC[C@]1(O)C[C@@H](NC(=O)c2cccc(OC)c2)C1)[C@H]1CCc2nc(N)sc2C1 (relative stereo) [Compound 21, N-(cis-3-(2-(((S)-2-Amino-4,5,6,7-tetrahydrobenzo[d]thiazol-6-yl)(propyl)amino)-ethyl)-3-hydroxycyclobutyl)-3-methoxybenzamide] | 12,836 | 84,474 | 100 | full D3 agonists | 0.018 ± 0.0027 | >1 | 100 | 99.7 | 98.5 | 92.5 | 83.0 | 74.1
4 | CCCN(CCC1(O)CC(NC(=O)c2ccc(F)c(Cl)c2)C1)[C@H]1CCc2nc(N)sc2C1 (stereo in doubt) [Compound 18, N-(cis-3-(2-(((S)-2-amino-4,5,6,7-tetrahydrobenzo[d]thiazol-6-yl)(propyl)amino)-ethyl)-3-hydroxycyclobutyl)-3-chloro-4-fluorobenzamide] | 16,272 | 65,581 | 100 | full D3 agonists | 0.002 ± 0.00034 |  |  |  |  |  |  | 
